From ChEMBL document CHEMBL5329176, “Design, synthesis, and biological evaluation of novel pyrimidin-2-amine derivatives as potent PLK4 inhibitors” (RSC Med Chem, 2023)
One block for each molecule: values may come before it.

Key:
[1] = target: T1, Serine/threonine-protein kinase PLK4 (Homo sapiens, UniProt O00444); assay: Inhibition of human recombinant PLK4 incubated for 1 hrs by LanthaScreen Eu kinase FRET assay
T1 sequence (O00444 whole entry): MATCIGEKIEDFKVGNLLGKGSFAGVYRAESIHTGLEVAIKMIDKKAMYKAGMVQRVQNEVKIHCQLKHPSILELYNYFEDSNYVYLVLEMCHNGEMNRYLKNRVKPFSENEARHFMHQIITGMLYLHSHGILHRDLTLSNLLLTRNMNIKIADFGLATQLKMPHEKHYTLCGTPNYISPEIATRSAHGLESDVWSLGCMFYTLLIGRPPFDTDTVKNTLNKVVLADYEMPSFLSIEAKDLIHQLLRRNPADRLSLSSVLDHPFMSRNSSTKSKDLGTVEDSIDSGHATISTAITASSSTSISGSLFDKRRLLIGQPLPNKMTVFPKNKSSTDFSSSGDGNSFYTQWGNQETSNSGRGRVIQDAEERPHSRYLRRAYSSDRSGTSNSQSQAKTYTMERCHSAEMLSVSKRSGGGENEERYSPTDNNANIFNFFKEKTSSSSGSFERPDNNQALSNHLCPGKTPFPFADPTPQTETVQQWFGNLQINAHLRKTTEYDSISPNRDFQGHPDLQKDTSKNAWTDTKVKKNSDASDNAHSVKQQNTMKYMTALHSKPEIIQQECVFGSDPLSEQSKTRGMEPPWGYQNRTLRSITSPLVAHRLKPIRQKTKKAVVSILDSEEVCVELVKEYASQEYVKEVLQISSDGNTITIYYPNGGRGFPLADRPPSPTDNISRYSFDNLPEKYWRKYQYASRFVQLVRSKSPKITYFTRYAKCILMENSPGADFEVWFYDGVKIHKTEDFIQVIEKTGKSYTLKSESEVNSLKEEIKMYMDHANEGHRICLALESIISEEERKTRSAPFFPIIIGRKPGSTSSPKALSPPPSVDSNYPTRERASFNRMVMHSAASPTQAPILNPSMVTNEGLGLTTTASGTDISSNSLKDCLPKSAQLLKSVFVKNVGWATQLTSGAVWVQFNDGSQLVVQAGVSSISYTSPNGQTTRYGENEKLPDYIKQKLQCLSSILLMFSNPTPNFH

MCF7 = assay: Antiproliferative activity against human MCF7 cells assessed as cell growth inhibition incubated for 5 days by MTT assay; type: functional, cell-based; conditions: MCF7, 120 h
[2] = Metabolic stability in human liver microsomes assessed as half life in presence of NADPH as co-foctor incubated for 60 mins by LC-MS/MS analysis; type: ADME, Microsome
[3] = Metabolic stability in human liver microsomes assessed as parent compound remaining in presence of NADPH as co-foctor and measured after 60 mins by LC-MS/MS analysis; type: ADME, Microsome; conditions: read-out: Stability
[4] = Metabolic stability in human liver microsomes assessed as intrinsic clearance in presence of NADPH as co-foctor incubated for 60 mins by LC-MS/MS analysis; type: ADME, Microsome; conditions: read-out: CLH
MDA-MB-231 = assay: Antiproliferative activity against human MDA-MB-231 cells assessed as cell growth inhibition incubated for 5 days by MTT assay; type: functional, cell-based; conditions: MDA-MB-231, 120 h
[5] = Metabolic stability in human liver microsomes assessed as parent compound remaining in absence of NADPH as co-foctor and measured after 60 mins by LC-MS/MS analysis; type: ADME, Microsome; conditions: read-out: Stability
BT-474 = assay: Antiproliferative activity against human BT-474 cells assessed as cell growth inhibition incubated for 5 days by MTT assay; type: functional, cell-based; conditions: BT-474, 120 h
[6] = Metabolic stability in human plasma assessed as parent compound remaining and measured after 30 mins by LC-MS/MS analysis; type: ADME, cell-free; conditions: read-out: Stability
How it was run: (§1)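 Pooled frozen plasma was thawed at 37 °C and centrifuged to remove clots. Compound was spiked to a final 2 μM (duplicate) and incubated at 37 °C. At 0, 10, 30, 60 and 120 min, protein was precipitated with acetonitrile stop solution containing tolbutamide and labetalol internal standards. Samples were centrifuged at 4000 rpm and 4 °C, and the supernatant was analysed by LC–MS/MS.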

[7] = Metabolic stability in human plasma assessed as parent compound remaining and measured after 10 mins by LC-MS/MS analysis; type: ADME, cell-free; conditions: read-out: Stability; how it was run: as §1
[8] = Metabolic stability in human plasma assessed as parent compound remaining and measured after 60 mins by LC-MS/MS analysis; type: ADME, cell-free; conditions: read-out: Stability; how it was run: as §1
CYP1A2 = target: T2, CYP1A2 (Homo sapiens, UniProt P05177); assay: Inhibition of CYP1A2 in human liver microsomes at 10 uM preincubated for 10 mins followed by NADPH cofactor addition and measured after 10 mins by LC-MS/MS analysis; type: ADME, Microsome; conditions: time 20 min
T2 sequence (P05177 whole entry): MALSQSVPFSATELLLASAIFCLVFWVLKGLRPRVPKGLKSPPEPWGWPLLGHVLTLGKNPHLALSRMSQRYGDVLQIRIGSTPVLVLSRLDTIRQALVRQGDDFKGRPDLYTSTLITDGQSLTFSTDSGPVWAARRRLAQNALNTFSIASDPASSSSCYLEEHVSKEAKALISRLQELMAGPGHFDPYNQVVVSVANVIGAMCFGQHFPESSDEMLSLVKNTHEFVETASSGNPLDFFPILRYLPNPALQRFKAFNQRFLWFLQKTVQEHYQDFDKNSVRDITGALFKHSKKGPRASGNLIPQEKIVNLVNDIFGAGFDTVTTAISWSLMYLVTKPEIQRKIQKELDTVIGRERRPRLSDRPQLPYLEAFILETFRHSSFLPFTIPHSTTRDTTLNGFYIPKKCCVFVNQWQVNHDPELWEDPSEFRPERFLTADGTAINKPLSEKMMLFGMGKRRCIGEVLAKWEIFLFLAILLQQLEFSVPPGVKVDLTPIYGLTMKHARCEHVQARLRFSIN
How it was run: (§2)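 Human liver microsome (HLM) incubation with isoform-specific substrate solutions. Test compound was added from a 100× working solution. Mixture was pre-warmed about 10 min at 37 °C, then NADPH cofactor was added and incubated 10 min at 37 °C. The reaction was stopped with cold stop solution, centrifuged at 4000 rpm for 20 min, and the supernatant was diluted and analysed by LC–MS/MS.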

CYP2C19 = CYP2C19 (Homo sapiens, UniProt P33261); assay: Inhibition of CYP2C19 in human liver microsomes at 10 uM preincubated for 10 mins followed by NADPH cofactor addition and measured after 10 mins by LC-MS/MS analysis; type: ADME, Microsome; conditions: time 20 min; how it was run: as §2
CYP2D6 = CYP2D6 (Homo sapiens, UniProt P10635); assay: Inhibition of CYP2D6 in human liver microsomes at 10 uM preincubated for 10 mins followed by NADPH cofactor addition and measured after 10 mins by LC-MS/MS analysis; type: ADME, Microsome; conditions: time 20 min; how it was run: as §2
[9] = Metabolic stability in human plasma assessed as half life and measured upto 120 mins by LC-MS/MS analysis; type: ADME, cell-free; how it was run: as §1
CYP3A4 = CYP3A4 (Homo sapiens, UniProt P08684); assay: Inhibition of CYP3A4 in human liver microsomes at 10 uM preincubated for 10 mins followed by NADPH cofactor addition and measured after 10 mins by LC-MS/MS analysis; type: ADME, Microsome; conditions: time 20 min; how it was run: as §2
[10] = Metabolic stability in human plasma assessed as parent compound remaining and measured after 0 mins by LC-MS/MS analysis; type: ADME, cell-free; conditions: read-out: Stability; how it was run: as §1
[11] = Metabolic stability in human plasma assessed as parent compound remaining and measured after 120 mins by LC-MS/MS analysis; type: ADME, cell-free; conditions: read-out: Stability; how it was run: as §1
CYP2C9 = CYP2C9 (Homo sapiens, UniProt P11712); assay: Inhibition of CYP2C9 in human liver microsomes at 10 uM preincubated for 10 mins followed by NADPH cofactor addition and measured after 10 mins by LC-MS/MS analysis; type: ADME, Microsome; conditions: time 20 min
Sequence of CYP2C9 (P11712 whole entry): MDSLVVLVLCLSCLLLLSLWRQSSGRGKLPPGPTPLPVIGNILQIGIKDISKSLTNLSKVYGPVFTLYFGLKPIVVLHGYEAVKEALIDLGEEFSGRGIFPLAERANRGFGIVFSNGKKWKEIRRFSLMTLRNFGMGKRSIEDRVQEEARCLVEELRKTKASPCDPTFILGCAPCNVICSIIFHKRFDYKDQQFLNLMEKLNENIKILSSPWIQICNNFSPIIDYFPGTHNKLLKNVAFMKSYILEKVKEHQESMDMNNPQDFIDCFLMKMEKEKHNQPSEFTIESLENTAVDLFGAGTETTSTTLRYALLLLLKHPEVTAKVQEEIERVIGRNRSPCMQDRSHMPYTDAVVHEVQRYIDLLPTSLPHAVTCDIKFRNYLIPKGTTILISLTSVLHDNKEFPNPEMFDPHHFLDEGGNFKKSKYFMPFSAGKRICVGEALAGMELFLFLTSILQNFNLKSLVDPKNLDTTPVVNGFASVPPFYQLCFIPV

Sequence of CYP2C19 (P33261 whole entry): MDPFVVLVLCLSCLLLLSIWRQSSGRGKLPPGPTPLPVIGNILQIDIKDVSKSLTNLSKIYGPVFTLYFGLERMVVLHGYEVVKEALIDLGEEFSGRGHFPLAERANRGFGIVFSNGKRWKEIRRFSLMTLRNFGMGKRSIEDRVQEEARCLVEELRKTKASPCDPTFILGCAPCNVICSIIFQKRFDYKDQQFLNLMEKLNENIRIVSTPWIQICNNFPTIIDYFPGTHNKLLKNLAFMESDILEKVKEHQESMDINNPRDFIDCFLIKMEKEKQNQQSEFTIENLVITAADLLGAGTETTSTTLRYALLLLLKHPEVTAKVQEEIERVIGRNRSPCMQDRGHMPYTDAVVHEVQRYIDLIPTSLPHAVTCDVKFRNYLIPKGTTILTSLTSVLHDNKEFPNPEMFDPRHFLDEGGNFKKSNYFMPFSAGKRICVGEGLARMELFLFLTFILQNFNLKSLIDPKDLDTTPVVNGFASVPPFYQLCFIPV
Sequence of CYP3A4 (P08684 whole entry): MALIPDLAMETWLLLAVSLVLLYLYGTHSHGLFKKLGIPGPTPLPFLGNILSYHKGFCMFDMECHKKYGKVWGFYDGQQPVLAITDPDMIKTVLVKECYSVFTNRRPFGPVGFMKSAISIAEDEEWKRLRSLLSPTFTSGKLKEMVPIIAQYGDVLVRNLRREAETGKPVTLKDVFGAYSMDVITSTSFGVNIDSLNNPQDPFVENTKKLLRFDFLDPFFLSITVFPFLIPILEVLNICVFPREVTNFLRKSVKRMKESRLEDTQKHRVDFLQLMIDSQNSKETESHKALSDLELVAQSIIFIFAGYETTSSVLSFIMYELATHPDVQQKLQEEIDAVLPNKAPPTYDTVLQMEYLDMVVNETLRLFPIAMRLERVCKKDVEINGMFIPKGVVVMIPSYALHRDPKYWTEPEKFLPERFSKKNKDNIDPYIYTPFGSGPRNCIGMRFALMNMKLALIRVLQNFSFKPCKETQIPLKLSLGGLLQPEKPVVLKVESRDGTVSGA
Sequence of CYP2D6 (P10635 whole entry): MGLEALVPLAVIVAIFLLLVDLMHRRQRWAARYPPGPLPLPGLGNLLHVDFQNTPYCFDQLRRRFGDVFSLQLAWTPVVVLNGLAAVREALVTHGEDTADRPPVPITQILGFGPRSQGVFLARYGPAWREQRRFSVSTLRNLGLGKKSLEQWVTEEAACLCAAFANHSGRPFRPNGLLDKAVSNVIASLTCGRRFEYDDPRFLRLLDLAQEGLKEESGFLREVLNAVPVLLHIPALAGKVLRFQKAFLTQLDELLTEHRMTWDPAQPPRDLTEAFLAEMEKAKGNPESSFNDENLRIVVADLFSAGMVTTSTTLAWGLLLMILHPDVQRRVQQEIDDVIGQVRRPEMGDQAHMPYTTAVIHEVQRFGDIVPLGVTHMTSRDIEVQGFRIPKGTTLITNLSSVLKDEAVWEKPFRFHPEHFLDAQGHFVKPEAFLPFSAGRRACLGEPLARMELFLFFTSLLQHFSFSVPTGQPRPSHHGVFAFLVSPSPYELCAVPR

Structure (SMILES): Nc1ccc(Sc2ccnc(Nc3ccc(C(=O)N4CCOCC4)cc3)n2)cc1
IC50 (MCF7): 3.86 µM
IC50 (MDA-MB-231): 4.47 µM
IC50 (BT-474): 16.2 µM
IC50 [1]: 39 nM

Structure (SMILES): Nc1ccc(Sc2ccnc(Nc3ccc(N4CCSCC4)cc3)n2)cc1
IC50 [1]: 1100 nM

Structure (SMILES): Nc1ccc(Sc2ccnc(Nc3ccc(N4CCNCC4)cc3)n2)cc1
IC50 [1]: 139 nM

Structure (SMILES): Nc1ccc(Sc2ccnc(Nc3cccc(CN4CCOCC4)c3)n2)cc1
IC50 [1]: 137 nM

Structure (SMILES): Nc1ccc(Sc2ccnc(Nc3ccccc3)n2)cc1
IC50 [1]: 519 nM

Structure (SMILES): c1ccc(CNc2ccnc(Nc3ccc(N4CCOCC4)cc3)n2)cc1
IC50 [1]: 176 nM

Structure (SMILES): c1ccc(Oc2ccnc(Nc3ccc(N4CCOCC4)cc3)n2)cc1
IC50 [1]: 81 nM

Structure (SMILES): Nc1ccc(Sc2ccnc(Nc3ccc(NC4CCNCC4)cc3)n2)cc1
IC50 [1]: 57 nM

Structure (SMILES): c1ccc2c(Sc3ccnc(Nc4ccc(N5CCOCC5)cc4)n3)cccc2c1
IC50 [1]: 177 nM

Structure (SMILES): c1ccc(Nc2ccnc(Nc3ccc(N4CCOCC4)cc3)n2)cc1
IC50 [1]: 65 nM

Structure (SMILES): Nc1ccc(Sc2ccnc(Nc3ccc(NC4CCNC4)cc3)n2)cc1 (stereo unspecified)
IC50 [1]: 80 nM

Structure (SMILES): Nc1ccc(Sc2ccnc(Nc3ccc(NC4CCOCC4)cc3)n2)cc1
IC50 (MCF7): 1.44 µM
half-life [2]: > 145 min
remaining at 0.5 h [6]: 114%
remaining at 10 min [7]: 105%
remaining at 1 h [8]: 107%
inhibition at 10 min, 10 µM (CYP1A2): 33.1%
inhibition at 10 min, 10 µM (CYP2C19): 48.7%
remaining at 1 h [3]: 100%
inhibition at 10 min, 10 µM (CYP2D6): 8%
half-life [9]: > 289 min
microsomal CLint [4]: < 9.6 µL/min/mg
inhibition at 10 min, 10 µM (CYP3A4): 14.4%
IC50 (MDA-MB-231): 2.13 µM
remaining at 1 h [5]: 104%
remaining at 0 h [10]: 100%
remaining at 2 h [11]: 104%
IC50 (BT-474): 7.81 µM
inhibition at 10 min, 10 µM (CYP2C9): 42.9%
IC50 [1]: 7 nM

Structure (SMILES): Nc1ccc(Sc2ccnc(Nc3ccc(CN4CCNCC4)cc3)n2)cc1
IC50 [1]: 379 nM

Structure (SMILES): Nc1ccc(Sc2ccnc(Nc3ccc(CN4CCOCC4)cc3)n2)cc1
IC50 [1]: 64 nM

Structure (SMILES): COC(=O)c1cc(Nc2nccc(Sc3ccc(N)cc3)n2)ccc1NC1CCOCC1
IC50 [1]: 6620 nM

Structure (SMILES): CNC(=O)c1ccccc1Sc1ccnc(Nc2ccc(N3CCOCC3)cc2)n1
IC50 [1]: 102 nM

Other lines, results leading:

IC50 [1]: 56 nM
Structure (SMILES): Nc1ccc(Sc2ccnc(Nc3ccc(N4CCOCC4)cc3)n2)cc1F

IC50 [1]: 79 nM
Structure (SMILES): Fc1cccc(Sc2ccnc(Nc3ccc(N4CCOCC4)cc3)n2)c1

IC50 (MCF7): 8.72 µM
half-life [2]: 58.3 min
remaining at 1 h [3]: 48.7%
microsomal CLint [4]: 23.8 µL/min/mg
IC50 (MDA-MB-231): 5.11 µM
remaining at 1 h [5]: 94.4%
IC50 (BT-474): > 20 µM
IC50 [1]: 17 nM
Structure (SMILES): Nc1ccc(Sc2ccnc(Nc3ccc(N4CCOCC4)cc3)n2)cc1

IC50 (MCF7): 3.45 µM
IC50 (MDA-MB-231): 8.08 µM
IC50 (BT-474): 9.32 µM
IC50 [1]: 35 nM
Structure (SMILES): Nc1ccc(Sc2ccnc(Nc3ccc(N4CCOCC4)cc3)n2)c(F)c1

IC50 [1]: 71 nM
Structure (SMILES): CNc1ccc(Sc2ccnc(Nc3ccc(N4CCOCC4)cc3)n2)cc1

IC50 (MCF7): > 20 µM
IC50 (MDA-MB-231): 5.15 µM
IC50 (BT-474): 12.9 µM
IC50 [1]: 45 nM
Structure (SMILES): Nc1ccc(Sc2ccnc(Nc3cccc(N4CCOCC4)c3)n2)cc1

IC50 [1]: 198 nM
Structure (SMILES): Fc1ccc(Sc2ccnc(Nc3ccc(N4CCOCC4)cc3)n2)cc1

IC50 [1]: 153 nM
Structure (SMILES): Nc1cccc(Sc2ccnc(Nc3ccc(N4CCOCC4)cc3)n2)c1

IC50 [1]: 2380 nM
Structure (SMILES): Brc1cccc(Sc2ccnc(Nc3ccc(N4CCOCC4)cc3)n2)c1

IC50 [1]: 219 nM
Structure (SMILES): Brc1ccccc1Sc1ccnc(Nc2ccc(N3CCOCC3)cc2)n1

IC50 [1]: 1430 nM
Structure (SMILES): Clc1cccc(Sc2ccnc(Nc3ccc(N4CCOCC4)cc3)n2)c1

IC50 [1]: 125 nM
Structure (SMILES): c1cc(Sc2ccc3[nH]ncc3c2)nc(Nc2ccc(N3CCOCC3)cc2)n1

IC50 [1]: 142 nM
Structure (SMILES): Clc1ccccc1Sc1ccnc(Nc2ccc(N3CCOCC3)cc2)n1

IC50 [1]: 149 nM
Structure (SMILES): Clc1ccc(Sc2ccnc(Nc3ccc(N4CCOCC4)cc3)n2)cc1

IC50 [1]: 189 nM
Structure (SMILES): Brc1ccc(Sc2ccnc(Nc3ccc(N4CCOCC4)cc3)n2)cc1

IC50 [1]: 136 nM
Structure (SMILES): Fc1ccccc1Sc1ccnc(Nc2ccc(N3CCOCC3)cc2)n1

IC50 (MCF7): > 20 µM
IC50 (MDA-MB-231): 7.57 µM
IC50 (BT-474): > 20 µM
IC50 [1]: 31 nM
Structure (SMILES): c1ccc(Sc2ccnc(Nc3ccc(N4CCOCC4)cc3)n2)cc1

IC50 [1]: 297 nM
Structure (SMILES): Nc1ccccc1Sc1ccnc(Nc2ccc(N3CCOCC3)cc2)n1

IC50 [1]: 313 nM
Structure (SMILES): CN(C)c1ccc(Sc2ccnc(Nc3ccc(N4CCOCC4)cc3)n2)cc1

IC50 (MCF7): > 20 µM
IC50 (MDA-MB-231): 6.48 µM
IC50 (BT-474): > 20 µM
IC50 [1]: 46 nM
Structure (SMILES): c1cc(Sc2ccnc(Nc3ccc(N4CCOCC4)cc3)n2)c2cccnc2c1
